Test results as given in ChEMBL document CHEMBL3271970, “Radiopharmaceuticals. 16. Halogenated dopamine analogs. Synthesis and radiolabeling of 6-iododopamine and tissue distribution studies in animals” (J Med Chem, 1976).

What was measured:
[1] = tested on: Rattus norvegicus; test: Biodistribution in adrenal cortex of rat assessed per organ at 3.6 x 10^-8 mol, iv measured after 30 mins; type: ADME, organism-based; conditions: in vivo, 0.5 h
Procedure, shortened: (§1)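 [131I]-6-iododopamine in water or saline, used within 30 min of preparation. Injected iv at 3.6 × 10^-8 mol/rat. Rats killed by ether overdose at 5, 30 or 60 min, or at 2, 4 or 24 h. Tissue radioactivity expressed as % dose/organ, mean ± SD of four rats.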

[2] = tested on: Rattus norvegicus; test: Biodistribution in adrenal cortex of rat assessed per organ at 3.6 x 10^-8 mol, iv measured after 5 mins; type: ADME, organism-based; conditions: in vivo; procedure, shortened: as §1
[3] = tested on: Liver; test: Biodistribution in liver of rat assessed per organ at 3.6 x 10^-8 mol, iv measured after 5 mins; type: ADME, organism-based; conditions: in vivo
Procedure, shortened: (§2)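 [131I]-labelled tracer in water or saline, injected within 30 min of preparation. Rats given 3.6 × 10^-8 mol/rat iv, killed by ether overdose at each time point. Organs excised and radioactivity counted as % dose/organ, mean ± SD of four rats.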

[4] = tested on: Rattus norvegicus; test: Biodistribution in adrenal cortex of rat assessed per organ at 3.6 x 10^-8 mol, iv measured after 4 hrs; type: ADME, organism-based; conditions: in vivo; procedure, shortened: as §1
[5] = tested on: Blood; test: Biodistribution in blood of rat at 3.6 x 10^-8 mol, iv measured after 24 hrs; type: ADME, organism-based; conditions: in vivo
Procedure, shortened: (§3)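 [131I]-6-iododopamine in water or saline, used within 30 min of preparation. Injected iv at 3.6 × 10^-8 mol/rat. Rats killed by ether overdose at 5 min to 24 h. Blood radioactivity expressed as % dose/g, mean ± SD of four rats.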

[6] = tested on: Kidney; test: Biodistribution in kidney of mouse assessed per organ at 8 to 11 x 10^-8 mol, iv measured after 60 mins; type: ADME, organism-based; conditions: in vivo, 1 h
Procedure, shortened: (§4)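 [131I]- or [123I]-6-iododopamine in water or saline, used within 30 min of preparation. Injected iv at 8-11 × 10^-8 mol/mouse. Mice killed by ether overdose at 5-240 min; 3-10 mice per time point. Tissue radioactivity expressed as % dose/organ ± SD.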

[7] = Biodistribution in adrenal cortex of mongrel dog assessed per organ at 1.29 x 10^-6 mol, iv measured after 2 hrs; type: ADME, organism-based, Canis lupus familiaris; conditions: in vivo
Procedure, shortened: (§5)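 Radioiodinated ([123I] or [131I]) 6-iododopamine in water or saline, used within 30 min of preparation. Given iv at 1.29 × 10^-6 mol/dog; one dog per time point, killed at 2 or 24 h. Large organs counted as three samples and averaged; adrenals and thyroid taken intact and counted. Expressed as % dose/organ.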

[8] = tested on: Mus musculus; test: Biodistribution in adrenal gland of mouse assessed per organ at 8 to 11 x 10^-8 mol, iv measured after 120 mins; type: ADME, organism-based; conditions: in vivo, 2 h; procedure, shortened: as §4
[9] = tested on: Mus musculus; test: Biodistribution in thyroid gland of mouse assessed per organ at 8 to 11 x 10^-8 mol, iv measured after 15 mins; type: ADME, organism-based; conditions: in vivo, 0.25 h
Procedure, shortened: (§6)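 Tracer labelled with either 123I or 131I, in water or saline, used within 30 min of preparation. Mice dosed iv at 8-11 × 10^-8 mol/mouse and killed by ether overdose. Organs counted as % dose/organ ± SD, n = 3-10 mice per time point.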

[10] = tested on: Liver; test: Biodistribution in liver of rat assessed per organ at 3.6 x 10^-8 mol, iv measured after 4 hrs; type: ADME, organism-based; conditions: in vivo; procedure, shortened: as §2
[11] = tested on: Liver; test: Biodistribution in liver of rat assessed per organ at 3.6 x 10^-8 mol, iv measured after 24 hrs; type: ADME, organism-based; conditions: in vivo; procedure, shortened: as §2
[12] = Biodistribution in adrenal medulla of mongrel dog assessed per organ at 1.29 x 10^-6 mol, iv measured after 2 hrs; type: ADME, organism-based, Canis lupus familiaris; conditions: in vivo; procedure, shortened: as §5
[13] = tested on: Kidney; test: Biodistribution in kidney of rat assessed per organ at 3.6 x 10^-8 mol, iv measured after 30 mins; type: ADME, organism-based; conditions: in vivo, 0.5 h; procedure, shortened: as §1
[14] = tested on: Blood; test: Biodistribution in blood of rat at 3.6 x 10^-8 mol, iv measured after 4 hrs; type: ADME, organism-based; conditions: in vivo; procedure, shortened: as §3
[15] = tested on: Adrenal medulla; test: Biodistribution in adrenal medulla of rat assessed per organ at 3.6 x 10^-8 mol, iv measured after 2 hrs; type: ADME, organism-based; conditions: in vivo; procedure, shortened: as §1
[16] = tested on: Adrenal medulla; test: Biodistribution in adrenal medulla of rat assessed per organ at 3.6 x 10^-8 mol, iv measured after 60 mins; type: ADME, organism-based; conditions: in vivo, 1 h; procedure, shortened: as §1
[17] = tested on: Rattus norvegicus; test: Biodistribution in thyroid gland of rat assessed per organ at 3.6 x 10^-8 mol, iv measured after 5 mins; type: ADME, organism-based; conditions: in vivo; procedure, shortened: as §2
[18] = tested on: Mus musculus; test: Biodistribution in adrenal gland of mouse assessed per organ at 8 to 11 x 10^-8 mol, iv measured after 15 mins; type: ADME, organism-based; conditions: in vivo, 0.25 h; procedure, shortened: as §4
[19] = Biodistribution in kidney of mongrel dog assessed per organ at 1.29 x 10^-6 mol, iv measured after 24 hrs; type: ADME, organism-based, Canis lupus familiaris; conditions: in vivo; procedure, shortened: as §5
[20] = tested on: Blood; test: Biodistribution in blood of rat at 3.6 x 10^-8 mol, iv measured after 30 mins; type: ADME, organism-based; conditions: in vivo, 0.5 h; procedure, shortened: as §3
[21] = tested on: Mus musculus; test: Biodistribution in adrenal gland of mouse assessed per organ at 8 to 11 x 10^-8 mol, iv measured after 60 mins; type: ADME, organism-based; conditions: in vivo, 1 h; procedure, shortened: as §4
[22] = tested on: Rattus norvegicus; test: Biodistribution in adrenal cortex of rat assessed per organ at 3.6 x 10^-8 mol, iv measured after 24 hrs; type: ADME, organism-based; conditions: in vivo; procedure, shortened: as §1
[23] = tested on: Kidney; test: Biodistribution in kidney of mouse assessed per organ at 8 to 11 x 10^-8 mol, iv measured after 15 mins; type: ADME, organism-based; conditions: in vivo, 0.25 h; procedure, shortened: as §4
[24] = tested on: Rattus norvegicus; test: Biodistribution in thyroid gland of rat assessed per organ at 3.6 x 10^-8 mol, iv measured after 4 hrs; type: ADME, organism-based; conditions: in vivo; procedure, shortened: as §2
[25] = Biodistribution in kidney of mongrel dog assessed per organ at 1.29 x 10^-6 mol, iv measured after 2 hrs; type: ADME, organism-based, Canis lupus familiaris; conditions: in vivo; procedure, shortened: as §5
[26] = tested on: Liver; test: Biodistribution in liver of mouse assessed per organ at 8 to 11 x 10^-8 mol, iv measured after 240 mins; type: ADME, organism-based; conditions: in vivo, 4 h; procedure, shortened: as §4
[27] = tested on: Liver; test: Biodistribution in liver of mongrel dog assessed per organ at 1.29 x 10^-6 mol, iv measured after 24 hrs; type: ADME, organism-based, Canis lupus familiaris; conditions: in vivo; procedure, shortened: as §5
[28] = tested on: Liver; test: Biodistribution in liver of mouse assessed per organ at 8 to 11 x 10^-8 mol, iv measured after 60 mins; type: ADME, organism-based; conditions: in vivo, 1 h; procedure, shortened: as §4
[29] = tested on: Rattus norvegicus; test: Biodistribution in thyroid gland of rat assessed per organ at 3.6 x 10^-8 mol, iv measured after 2 hrs; type: ADME, organism-based; conditions: in vivo; procedure, shortened: as §2
[30] = tested on: Kidney; test: Biodistribution in kidney of mouse assessed per organ at 8 to 11 x 10^-8 mol, iv measured after 240 mins; type: ADME, organism-based; conditions: in vivo, 4 h; procedure, shortened: as §4
[31] = tested on: Kidney; test: Biodistribution in kidney of mouse assessed per organ at 8 to 11 x 10^-8 mol, iv measured after 30 mins; type: ADME, organism-based; conditions: in vivo, 0.5 h; procedure, shortened: as §4
[32] = tested on: Kidney; test: Biodistribution in kidney of mouse assessed per organ at 8 to 11 x 10^-8 mol, iv measured after 120 mins; type: ADME, organism-based; conditions: in vivo, 2 h; procedure, shortened: as §4
[33] = tested on: Kidney; test: Biodistribution in kidney of rat assessed per organ at 3.6 x 10^-8 mol, iv measured after 2 hrs; type: ADME, organism-based; conditions: in vivo; procedure, shortened: as §1
[34] = tested on: Mus musculus; test: Biodistribution in thyroid gland of mouse assessed per organ at 8 to 11 x 10^-8 mol, iv measured after 120 mins; type: ADME, organism-based; conditions: in vivo, 2 h; procedure, shortened: as §6
[35] = tested on: Blood; test: Biodistribution in blood of rat at 3.6 x 10^-8 mol, iv measured after 2 hrs; type: ADME, organism-based; conditions: in vivo; procedure, shortened: as §3

Br.NCCc1cc(O)c(O)cc1[131I]
Drug uptake [1]: 0.0062 %ID | Drug uptake [2]: 0.0098 %ID | Drug uptake [3]: 4.58 %ID | Drug uptake [4]: 0.002 %ID | Drug uptake [5]: 0.0062 %ID | Drug uptake [6]: 1 %ID | Drug uptake [7]: 0.0092 %ID | Drug uptake [8]: 0.02 %ID | Drug uptake [9]: 0.067 %ID | Drug uptake [10]: 0.265 %ID | Drug uptake [11]: 0.072 %ID | Drug uptake [12]: 0.0062 %ID | Drug uptake [13]: 2.37 %ID | Drug uptake [14]: 0.055 %ID | Drug uptake [15]: 0.0035 %ID | Drug uptake [16]: 0.0038 %ID | Drug uptake [17]: 0.029 %ID | Drug uptake [18]: 0.015 %ID | Drug uptake [19]: 0.075 %ID | Drug uptake [20]: 0.48 %ID | Drug uptake [21]: 0.0087 %ID | Drug uptake [22]: 0.000081 %ID | Drug uptake [23]: 3.44 %ID | Drug uptake [24]: 0.251 %ID | Drug uptake [25]: 0.77 %ID | Drug uptake [26]: 0.94 %ID | Drug uptake [27]: 0.48 %ID | Drug uptake [28]: 1.04 %ID | Drug uptake [29]: 0.183 %ID | Drug uptake [30]: 0.79 %ID | Drug uptake [31]: 1.69 %ID | Drug uptake [32]: 0.78 %ID | Drug uptake [33]: 0.168 %ID | Drug uptake [34]: 0.176 %ID | Drug uptake [35]: 0.052 %ID
